MrgX1 ag: human MrgX1 receptor agonism, primary screen; B-score at 10 µM; 310,000 tested, 0.44% active; AID 588627; MrgX1-HEK293 cells, Fluo-4 calcium fluorescence, agonist mode; hits give high values;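 active means calcium response B-score plate-corrected fluorescence ratio at least 3 library SD, with starting fluorescence B-score inside 5 SD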
Target sequence (Q96LB2 whole entry, looked up): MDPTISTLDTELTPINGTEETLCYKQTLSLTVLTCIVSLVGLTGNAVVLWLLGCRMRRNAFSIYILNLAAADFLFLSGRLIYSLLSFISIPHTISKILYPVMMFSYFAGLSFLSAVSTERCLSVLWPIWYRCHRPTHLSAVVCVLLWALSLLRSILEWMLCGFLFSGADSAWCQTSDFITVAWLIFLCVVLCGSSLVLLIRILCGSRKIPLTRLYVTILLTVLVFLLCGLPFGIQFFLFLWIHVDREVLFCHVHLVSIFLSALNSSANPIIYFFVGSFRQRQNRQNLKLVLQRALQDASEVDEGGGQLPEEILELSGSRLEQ
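System – MrgX1-expressing HEK293 cells · Incubation – cells plated overnight, dye loaded 0.5 h 37 °C, 0.5 h room temperature · Technique – kinetic Fluo-4 NW fluorescence of intracellular calcium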
RGS4 block: inhibitors of human RGS4; P49798; HEK293 M3R/RGS4 inducible, Fluo-4 calcium flux; hits give high values; triggered by carbachol at its EC20; B-score at 10 µM; 310,000 tested, 0.45% active; AID 463165;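 active means B-score, a plate-corrected calcium signal, over three deviations above library mean, with baseline fluorescence within five deviations of library mean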;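 further: RGS4 expression induced by doxycycline in cells with stable M3 receptor; B-score is computed from the integrated fluorescence ratio over baseline after carbachol; higher B-score means a larger calcium signal and so more RGS4 inhibition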
Target sequence (P49798 whole entry, looked up): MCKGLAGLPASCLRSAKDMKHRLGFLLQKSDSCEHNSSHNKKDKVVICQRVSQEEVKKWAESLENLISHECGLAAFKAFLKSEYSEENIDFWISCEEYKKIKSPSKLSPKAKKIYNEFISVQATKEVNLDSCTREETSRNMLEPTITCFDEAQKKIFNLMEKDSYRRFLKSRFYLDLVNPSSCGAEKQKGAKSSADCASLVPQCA
MrgX1 PAM: human MrgX1 positive allosteric modulation, primary screen. Q96LB2. B-score at 10 µM. MrgX1-HEK293, Fluo-4 calcium flux, FDSS; hits give high values. 310,000 tested, 0.63% active;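 active means plate-corrected calcium response at least 3 library SD above typical, normal starting fluorescence, not activating the receptor alone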;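 further: compound read alongside a low EC10 to EC30 dose of BAM8-22 agonist; peak minus trough fluorescence over baseline measured at the second addition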
RGS4 act: RGS4 potentiation or activation | 310,000 tested, 0.92% active | HEK293 M3R/inducible RGS4, carbachol calcium flux Fluo4; hits give low values | B-score at 10 µM | AID 463111;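 active means B-score of the integrated calcium signal more than 4 SD below the library mean, with starting fluorescence not abnormally high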;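 further: negative B-score means reduced calcium response which marks RGS4 activation or potentiation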
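Material: M3R-expressing HEK293 line, RGS4 induced by doxycycline | Schedule: Overnight RGS4 induction, 30 min dye load 37 °C, 20 min compound RT | Measured by: Fluo4 fluorescence kinetic imaging of calcium | Read-out: Integrated calcium ratio converted to B score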
MrgX1 antagonist: antagonists of human MrgX1 receptor; Q96LB2; MRGX1-HEK293 calcium flux, Fluo-4, BAM8-22 antagonism; hits give low values; B-score at 10 µM; 310,000 tested, 1.3% active; AID 588676;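 active means calcium-response B-score plate-corrected more than 3 library SD below zero, starting fluorescence within 5 deviations, no agonist response on first addition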;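 further: peak minus trough fluorescence over baseline after final BAM8-22 challenge near maximal dose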
MrgX1 allo conf: confirmation of human MrgX1 receptor positive allosteric modulators; shares compounds with MrgX1 PAM; activation (ratio percentage), % at 10 µM; 1,200 tested, 13% active; MrgX1-HEK293, Fluo-4 calcium fluorescence, FDSS;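 active means ratio at least 3 SD above the weak peptide control, stable starting fluorescence, no direct agonism earlier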;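 further: compound followed by low BAM8-22 agonist challenge near EC20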
HEK293 Ca flux: MrgX1 antagonist counter-screen hit in parental HEK293 cells; shares compounds with MrgX1 antagonist; Fluo-4 calcium fluorescence, FDSS; fluorescence ratio F(max-min)/F0 at 10 µM; 4,000 tested, 2% active;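 active means duplicate-averaged calcium fluorescence ratio at least three times the standard deviation of buffer wells, a nonspecific response in parental cells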
HEK293 Ca counter: counter-screen for MrgX1 allosteric activators: effect in parental HEK293 cells; shares compounds with MrgX1 antagonist; parental HEK293 calcium flux, Fluo-4 fluorescence ratio; hits give high values; fluorescence ratio F(max-min)/F0 at 10 µM; 4,000 tested, 0.4% active; AID 624114;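 active means calcium fluorescence ratio, averaged over duplicates, at least 3 SD of the buffer-well ratio, meaning a nonspecific response in receptor-free cells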;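 further: untransfected parental HEK293 lacking MrgX1 used as counterscreen for MrgX1 allosteric activators; fluorescence change taken during the second addition on a kinetic imager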
HEK293 Ca cntr2: MrgX1 activator counter-screen hit in parental HEK293 cells; fluorescence ratio F(max-min)/F0 at 10 µM; Fluo-4 calcium fluorescence (FDSS); hits give high values; 4,000 tested, 8.7% active; shares compounds with MrgX1 antagonist;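 active means calcium fluorescence ratio at least three times the spread of buffer wells, meaning a non-specific response in parental cells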
* hit, by the source's call; i = inactive; / = no result given. An excerpt weighted towards active compounds, which were near 3.5% of everything screened.

SMILES	MrgX1 ag	RGS4 block	MrgX1 PAM	RGS4 act	MrgX1 antagonist	MrgX1 allo conf	HEK293 Ca flux	HEK293 Ca counter	HEK293 Ca cntr2
CCOC(=O)c1c(-c2ccccc2)nc2ccc(C)cn12	i	i	9.5*	i	i	i	i	i	i
CN(C)S(=O)(=O)c1ccc(C(=O)OCC(=O)NCc2ccccc2)cc1	i	i	8.4*	i	i	i	i	i	i
COc1cc(SC)ccc1C(=O)NCc1ccc(C)cc1	i	i	6.5*	i	i	i	i	i	i
COc1ccc(CCn2c(=N)c(S(=O)(=O)c3ccccc3)cc3c(=O)n4ccccc4nc32)cc1	i	i	i	i	i	/	/	/	/
CCCNC(=O)/C(=C/c1cn(S(=O)(=O)N(C)C)c2ccccc12)NC(=O)c1ccc(OC)cc1	i	i	36*	i	i	15%*	i	i	i
Fc1ccc(Nc2ncnc3sc4c(c23)CCC4)cc1	i	i	6.9*	i	i	i	i	i	i
Fc1ccc(NC(=S)NCCc2ccc(Cl)cc2)cc1	i	i	i	i	i	/	/	/	/
O=C(Nc1ccc2c(c1)OCO2)c1cc(-c2cccnc2)nc2ccccc12	i	i	i	i	i	/	/	/	/
CCC(=O)N(CCc1ccccc1)Cc1cc2cc(OC)ccc2[nH]c1=O	i	i	10*	i	i	i	i	i	i
COCc1cc(=O)[nH]c(/N=C(\N)Nc2ccccc2C)n1	i	i	21*	i	i	i	i	i	i
COc1ccccc1/C=C/CN1CCCC(CCC(=O)NCc2ccccc2F)C1 (stereo not given)	i	i	i	i	i	/	/	/	/
Cc1cc(C(F)(F)F)c(C#N)c(SCC(=O)Nc2nc3ccccc3s2)n1	i	i	i	i	i	/	/	/	/
CN(Cc1ccccc1)C(NC(=O)c1ccco1)C(Cl)(Cl)Cl (stereo not given)	i	i	6.6*	i	i	i	i	i	i
Cc1ccc(CN2CCN(Cc3cnc(N4CCOCC4)s3)CC2CCO)cc1 (stereo not given)	i	i	i	i	i	/	/	/	/
NS(=O)(=O)c1ccc(Oc2ccc(S(N)(=O)=O)cc2)cc1	i	i	i	i	i	/	/	/	/
COc1ccc(/C=N/NC(=O)c2ccoc2C)cc1CN1CCN(c2ccc(F)cc2)CC1	i	i	i	i	i	/	/	/	/
CCCc1cc(C(=O)N2CCCC(C(=O)c3cccc4ccccc34)C2)n(C)n1 (stereo not given)	i	i	12*	i	i	i	i	i	i
CCCCCNc1nc(-c2ccccc2)nc(-n2ccnc2)n1	i	i	7.5*	i	i	i	i	i	i
Cc1ccc([N+](=O)[O-])cc1S(=O)(=O)Nc1ccc(-c2ccc(N3CCOCC3)nn2)cc1	i	i	29*	i	i	8.1%*	i	i	i
CCc1nnc(NC(=O)c2nn(-c3ccccc3)nc2C)s1	i	i	i	i	i	/	/	/	/
CCN1C(=O)[C@H]2[C@@H](c3ccc(C)cc3)N3C(=O)N(c4cccc(Cl)c4)C(=O)[C@@]3(Cc3ccc(Cl)cc3)[C@H]2C1=O	i	/	i	/	i	/	/	/	/
O=C(CSc1ccccc1)Nc1ccccc1N1CCOCC1	i	i	8.5*	i	i	i	i	i	i
CCOC(=O)c1cc(-c2ccc(OC)cc2)nn1-c1ccc(C(=O)O)cc1	i	i	6.5*	i	i	i	i	i	i
Cc1nc2ccc3nc(NC(=O)C4COc5ccccc5O4)sc3c2s1 (stereo not given)	i	i	8.1*	i	i	7.8%*	i	i	i
CCCCCC(=O)N1CCCCC1	i	i	i	i	i	/	/	/	/
SMILES	MrgX1 ag	RGS4 block	MrgX1 PAM	RGS4 act	MrgX1 antagonist	MrgX1 allo conf	HEK293 Ca flux	HEK293 Ca counter	HEK293 Ca cntr2
CCOC(=O)C1C(=O)NC(N2CCCCC2)=NC1c1ccccc1 (stereo not given)	i	i	8.9*	i	i	i	i	i	i
O=C(Cc1ccc2c(c1)CCCC2)Nc1ccccc1Br	i	i	7.3*	i	i	i	i	i	i
O=C(CC1C(=O)NCCN1Cc1ccccc1)NCCN1CCCCC1=O (stereo not given)	i	i	9.4*	i	i	i	i	i	i
C/C(=N\NC(=O)C1(C)CC1(Br)Br)c1cccc(NC(=O)C(C)(C)C)c1 (stereo not given)	i	i	i	i	i	/	/	/	/
COc1cc(Cl)c(CN2CCCC(CO)(Cc3ccccc3F)C2)cc1OC (stereo not given)	i	i	i	i	i	/	/	/	/
Cc1n[nH]c(C)c1Cc1c(F)cccc1Cl	i	i	25*	i	i	16%*	i	i	i
CCOC(=O)c1c(C)nc(-c2ccccc2)nc1N	i	i	7.4*	i	i	i	i	i	i
COc1ccc(N(CC(=O)Nc2cccnc2)S(=O)(=O)c2ccccc2)cc1Cl	i	i	16*	i	i	i	i	i	i
CCc1ccc(OCCNC(=O)c2ccccc2SCc2ccc(F)cc2)cc1	i	i	i	i	i	/	/	/	/
Cc1ccc(Cn2c(-c3nonc3N)nc3ccccc32)cc1	i	i	i	i	i	/	/	/	/
CC(=O)Cc1nsc(NC(=O)c2ccc(-c3cc(Cl)ccc3Cl)o2)n1	i	i	40*	i	i	32%*	i	i	i
O=S(=O)(c1cc(O)ccc1O)c1cccc2c(S(=O)(=O)c3cc(O)ccc3O)cccc12	i	i	i	i	i	/	/	/	/
